Screening data deposited in PubChem BioAssay by several laboratories.
Sampled rows, rich in hits. Any-hit rate of the full collection: about 2.2%.
CXCR6 block – CXCR6 receptor inhibitors, primary screen, cell-based, beta-arrestin, luminescence, CHO-K1 PathHunter, 1536-well | C-X-C chemokine receptor type 6 (Homo sapiens), O00574 | inhibition, % at 20 µM | hit rate 0.36% among 360,000 | AID 602244, 2012; in the data active = inhibition above about 34%, passing the limit was not always enough;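 note: antagonist mode with CXCL16 agonist at 10 nM final; 0% = 10 nM CXCL16 with DMSO and 100% = unstimulated wells without agonist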
Target sequence (O00574 whole entry, looked up): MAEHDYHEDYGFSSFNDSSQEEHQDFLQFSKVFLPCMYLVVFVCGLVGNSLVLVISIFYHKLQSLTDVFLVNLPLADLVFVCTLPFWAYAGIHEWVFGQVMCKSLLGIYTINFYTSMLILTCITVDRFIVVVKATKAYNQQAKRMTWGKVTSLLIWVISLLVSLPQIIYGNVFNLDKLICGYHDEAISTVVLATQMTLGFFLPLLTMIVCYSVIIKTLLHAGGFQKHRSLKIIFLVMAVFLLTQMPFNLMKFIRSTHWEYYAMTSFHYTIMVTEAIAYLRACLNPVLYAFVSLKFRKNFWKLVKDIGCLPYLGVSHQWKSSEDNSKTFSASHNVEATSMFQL
CCR6 antagonist – CCR6 receptor antagonists, primary screen, cell-based, CHO-K1, luminescence, beta-arrestin, uHTS | inhibition, % at 20 µM | hit rate 0.49% among 340,000 | AID 493098, 2011 | CHO-K1 CCR6 PathHunter beta-arrestin, CCL20-stimulated | C-C chemokine receptor type 6 (Homo sapiens), P51684;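 active = compounds whose inhibition of the agonist-driven luminescence signal at 20 µM reaches about 50%, limit read from the data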;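 note: cells stimulated with CCL20 at 14 nM final; plate controls were DMSO with CCL20 for no effect and DMSO without agonist for full effect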
APJ ag – agonists of human apelin receptor APJ, primary screen, CHO-K1 cells, PathHunter beta-arrestin, luminescence; P35414; 0% DMSO wells, 100% apelin; activation, % at 20 µM; hit rate 0.11% among 330,000;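 active = activation more than six SD over the plate average, tested at 20 µM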;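 note: 0% = DMSO alone and 100% = apelin-13 at 10 nM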
Target sequence (P35414 whole entry, looked up): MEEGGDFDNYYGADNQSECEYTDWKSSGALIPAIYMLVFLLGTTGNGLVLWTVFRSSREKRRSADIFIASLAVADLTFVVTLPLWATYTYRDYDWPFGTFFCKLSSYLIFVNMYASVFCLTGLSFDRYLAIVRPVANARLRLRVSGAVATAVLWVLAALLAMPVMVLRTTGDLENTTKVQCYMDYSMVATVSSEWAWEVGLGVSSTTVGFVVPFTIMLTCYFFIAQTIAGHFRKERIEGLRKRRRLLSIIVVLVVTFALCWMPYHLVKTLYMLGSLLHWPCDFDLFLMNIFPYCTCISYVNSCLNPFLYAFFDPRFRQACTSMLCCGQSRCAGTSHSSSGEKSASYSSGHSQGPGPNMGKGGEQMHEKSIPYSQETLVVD
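Assay system – PathHunter CHO-K1 APJ (AGTRL-1) beta-arrestin reporter cells · Compound – one dose, 20 µM compound, 1% DMSO · Timing – compound 90 min 25 °C, reagent 1 h · Measured by – luminescence from split beta-galactosidase complementation, Galacton Star/Emerald II substrate · Measure – beta-arrestin recruitment to APJ as agonist activity, luminescent signal · Benchmarks – DMSO vs Apelin-13 10 nM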
APJ antag – antagonists of human apelin receptor APJ, primary screen, CHO-K1 cells, beta-arrestin complementation, luminescence | P35414 | inhibition, % at 20 µM | hit rate 0.32% among 330,000 | AID 2521, 2010;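 active = inhibition above about 40% at 20 µM, limit read from the data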;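 note: cells challenged with 10 nM apelin-13 agonist together with compound; plate controls were apelin-13 plus DMSO wells for no effect and DMSO wells lacking apelin-13 for full effect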
HTR2A ag – mouse Htr2a agonists via beta-arrestin recruitment, primary screen, cell-based, luminescence; 5-hydroxytryptamine receptor 2A (Mus musculus), P35363; CHO-K1 mHTR2A beta-arrestin complementation; percent of 30 µM serotonin response; activation, % at 7.6 µM; hit rate 0.66% among 360,000;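 active = activation above a run cutoff, the mean activation of all tested compounds plus 3 SD, cut at about 14% in these data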;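 note: 0% = plate median of compound wells and 100% = 30 µM serotonin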
EBI2 block – EBI2 receptor antagonists, beta-arrestin recruitment, primary screen, cell-based, luminescence, 7a,25-OHC stimulation, uHTS; hit rate 0.81% among 360,000; inhibition, % at 5 µM; AID 651636, 2012; 7a,25-OHC stimulated; in the data active = inhibition above about 38%;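 note: enzyme fragment complementation signal reports receptor beta-arrestin coupling in cells; 0% = agonist plus DMSO wells and 100% = wells without agonist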
MOR ag counter – OPRM1 agonists via beta-arrestin recruitment, confirmation, counter-screen for mouse HTR2A agonist project, cell-based, luminescence, single concentration; shares compounds with HTR2A ag; U2OS OPRM1 beta-arrestin PathHunter; DMSO 0%, DAMGO 9.3 µM 100%; activation, % at 9.3 µM; hit rate 5.3% among 2,300;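 active = mean activation above the mean of DMSO-only wells plus 3 SD, cut at about 0.5% in these data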
HTR2A ag conf – mouse HTR2A agonists, beta-arrestin recruitment, confirmation, cell-based, luminescence, CHO-K1 PathHunter, triplicate | shares compounds with HTR2A ag | DMSO 0%, 30 µM serotonin 100% | activation, % at 7.6 µM | hit rate 19% among 2,300 | AID 624381, 2012;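 active = mean activation across triplicates above the hit threshold derived in the original primary screen, cut at about 15% in these data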
The depositor's hits bear a star.

What do the screens show for `COc1ccccc1CN(C)C[C@@H]1OCc2cnnn2CCCC(=O)N([C@@H](C)CO)C[C@H]1C`?
CXCR6 block: -4.9; HTR2A ag: 7.2; EBI2 block: 4.1

How did CCOC(=O)c1ccc(NC(=O)CCc2nnc3ccc(N4CCCC4)nn23)cc1 do in these assays?
CXCR6 block: -11.2; CCR6 antagonist: 0.9; APJ ag: 6.0; APJ antag: -29.8; HTR2A ag: 24.0*; EBI2 block: -7.0; MOR ag counter: -0.6; HTR2A ag conf: -3.0

How did COC(=O)N1CCCCC1c1cc(C(=O)NCc2ccc(Cl)c(Cl)c2)no1 (stereo not given) do in these assays?
CXCR6 block: 0.2; HTR2A ag: 1.6; EBI2 block: 16.1

How did CC(CCc1ccc(O)cc1)NCCc1ccc(O)c(O)c1 (stereo not given) do in these assays?
CXCR6 block: 9.4; CCR6 antagonist: 47.0; APJ ag: -2.4; APJ antag: 6.6; HTR2A ag: 26.8*; EBI2 block: 4.1; MOR ag counter: -0.3; HTR2A ag conf: 120.5*

Results for O=C(NC(=S)Nc1ccccc1N1CCCC1)c1ccc(F)cc1 ?
CXCR6 block: 6.9; CCR6 antagonist: 40.6; APJ ag: -4.0; APJ antag: 28.6; HTR2A ag: -3.9; EBI2 block: 9.7

How did O=C(NNC(=O)c1ccco1)c1cccc(Br)c1 do in these assays?
CXCR6 block: -1.4; CCR6 antagonist: -1.7; APJ ag: 9.3; APJ antag: -11.2; HTR2A ag: 14.8*; EBI2 block: -3.8; MOR ag counter: -0.5; HTR2A ag conf: 0.5

Results for CCOc1ccc(NC(=S)NCc2ccc3c(c2)OCO3)cc1 ?
CXCR6 block: 5.0; CCR6 antagonist: 4.2; APJ ag: 3.6; APJ antag: -2.3; HTR2A ag: 15.2*; EBI2 block: -0.1; MOR ag counter: -0.6; HTR2A ag conf: 1.1

How did CCOc1ccc(CNC(=O)CS(=O)(=O)Cc2nc(-c3ccc(OC)cc3)oc2C)cc1 do in these assays?
CXCR6 block: 0.2; CCR6 antagonist: 9.2; APJ ag: 0.3; APJ antag: -29.8; HTR2A ag: 19.6*; EBI2 block: -5.8; MOR ag counter: -0.3; HTR2A ag conf: 0.0

How did COC(=O)[C@@]12C[C@@H](CC(=O)N3CCN(C(=O)c4ccco4)CC3)C(=O)N(CCc3ccc(OC)c(OC)c3)C1=CCC(C)(C)C2 do in these assays?
HTR2A ag: -1.6; EBI2 block: 0.7

What do the screens show for `COc1cc(OC)cc(C2=Cc3ccccc3C(CC(=O)c3ccco3)N2c2ccc(-c3cncnc3)cc2)c1` (stereo not given)?
CXCR6 block: -3.9; HTR2A ag: -2.7; EBI2 block: -0.2

What do the screens show for `C=CCN(Cc1ccc(OC)c(OC)c1)C(=O)c1cc2cc(F)ccc2[nH]1`?
CXCR6 block: -0.9; CCR6 antagonist: 6.5; APJ ag: -2.6; APJ antag: 5.0; HTR2A ag: 20.4*; EBI2 block: 11.7; MOR ag counter: -0.5; HTR2A ag conf: -5.0

Results for CC(C)(C)NC(=O)N1CCN(c2nc(-c3ccccc3)ns2)CC1 ?
CXCR6 block: -6.9; CCR6 antagonist: 6.5; APJ ag: -2.7; APJ antag: 7.4; HTR2A ag: 15.5*; EBI2 block: 1.4; MOR ag counter: -0.4; HTR2A ag conf: -1.7

Results for COc1ccc(NC(=O)Nc2ccc3c(c2)C(=O)N([C@H](C)CO)C[C@H](C)[C@@H](CN(C)S(=O)(=O)c2ccc(F)cc2)O3)cc1 ?
CXCR6 block: 4.6; CCR6 antagonist: 12.6; APJ ag: -3.1; APJ antag: 10.8; HTR2A ag: 18.3*; EBI2 block: -9.7; MOR ag counter: -0.7; HTR2A ag conf: -3.4

What do the screens show for `COc1ccc(C(=O)N2CCN(CC(=O)N3CCOCC3)CC2)cc1`?
CXCR6 block: -3.1; CCR6 antagonist: 0.5; APJ ag: 6.5; APJ antag: -14.3; HTR2A ag: -2.0; EBI2 block: -3.1

How did Cc1c(Cl)cccc1NC(=O)COC(=O)Cc1ccsc1 do in these assays?
CXCR6 block: -1.9; CCR6 antagonist: 6.5; APJ ag: -1.2; APJ antag: 17.0; HTR2A ag: 16.3*; EBI2 block: -1.4; MOR ag counter: -0.3; HTR2A ag conf: 6.9

Results for CCOC(=O)CSc1nc2sc3c(c2c(=O)n1CC)CC(C)(C)OC3 ?
CXCR6 block: 0.3; CCR6 antagonist: -5.5; APJ ag: 2.5; APJ antag: 11.8; HTR2A ag: 23.1*; EBI2 block: -0.7; MOR ag counter: -0.5; HTR2A ag conf: -1.4

What do the screens show for `C=C(C)c1cccc(C(C)(C)NC(=O)Nc2ccc(OC)cc2)c1`?
CXCR6 block: 6.7; CCR6 antagonist: -4.9; APJ ag: -1.6; APJ antag: -2.6; HTR2A ag: 16.9*; EBI2 block: -0.4; MOR ag counter: -0.1; HTR2A ag conf: -0.2

What do the screens show for `O=C(c1ccccc1)c1ccc(C(=O)N2CCN(c3ccccc3O)CC2)cc1`?
CXCR6 block: -1.0; HTR2A ag: 1.1; EBI2 block: 1.3

How did Cc1cccc(-c2noc(-c3csc([C@@H]4C[C@H](O)[C@@H](CO)O4)n3)n2)c1 do in these assays?
CXCR6 block: -4.3; HTR2A ag: 4.2; EBI2 block: -5.9

What do the screens show for `CC(C)(C)c1ccc(S(=O)(=O)NC(=O)C2(C)CCN2C(=O)C2(c3ccccc3)CC2)cc1` (stereo not given)?
CXCR6 block: -0.6; HTR2A ag: 17.5*; EBI2 block: -11.4; MOR ag counter: -0.6; HTR2A ag conf: -1.9

What do the screens show for `CC1CC(C)CN(C(C(=O)NC2CCCCC2)c2cc3ccccc3o2)C1` (stereo not given)?
CXCR6 block: 6.9; HTR2A ag: -6.8; EBI2 block: 4.0

How did CCOC(=O)C1CCCN(C(=O)c2ccc(F)c(C)c2)CC1 (stereo not given) do in these assays?
CXCR6 block: -6.2; HTR2A ag: 1.3; EBI2 block: 1.8

Results for CC(C)CC(N)c1csc(NC(=O)c2cc(C(C)(C)C)nn2Cc2ccccc2)n1 (stereo not given) ?
CXCR6 block: 6.3; HTR2A ag: -0.1; EBI2 block: 5.3
